Measurements pooled from the literature.
Compare with care: the assays were run in different laboratories.
SLCO1B1: Solute carrier organic anion transporter family member 1B1 (SLCO1B1, Homo sapiens, UniProt Q9Y6L6)
PGR: Progesterone receptor (PGR, Homo sapiens, UniProt P06401)
CHRM1: Muscarinic acetylcholine receptor M1 (CHRM1, Homo sapiens, UniProt P11229)

| Structure (SMILES) | target | test | system | conditions | measurement | value |
| --- | --- | --- | --- | --- | --- | --- |
| COC1CCN(CCC(C#N)(c2ccccc2)c2ccccc2)CC1 | Potassium voltage-gated channel subfamily A member 3 (Kcna3, Mus musculus, UniProt P16390) | ion current, inhibitor, patch clamp | – | – | IC50 | > 100 µM |
| CCN1C[C@]2(COC)[C@H](O)C[C@H](OC)[C@@]34[C@@H]5C[C@@]6(O)[C@H](OC(=O)c7ccccc7)[C@@H]5[C@@](OC(C)=O)([C@@H]([C@H](OC)[C@H]23)[C@@H]14)[C@@H](O)[C@@H]6OC | SLCO1B1 | transporter uptake, inhibitor, fluorescence | CHO | 30 min, pH 7.4 | IC50 | > 100 µM |
| C[C@]12CC[C@H]3[C@@H](CCC4=CC(=O)CC[C@@]43C)[C@@H]1CC[C@@H]2O | PGR | ligand displacement | – | – | IC50 | > 0.5 µM |
| CC(C)(C)[C@H](NC(=O)C(F)(F)F)C(=O)N1C[C@H]2[C@@H]([C@H]1C(=O)N[C@H](C#N)C[C@@H]1CCNC1=O)C2(C)C | Papain (Carica papaya, UniProt P00784) | enzyme activity, inhibitor | – | – | IC50 | > 10 µM |
| C[C@]12CC[C@H]3[C@@H](CCC4=CC(=O)CC[C@@H]43)[C@@H]1CC[C@@H]2O | PGR | ligand displacement | – | – | IC50 | 0.0678 µM |
| Cc1nnc2n1-c1ccc(Cl)cc1C(c1ccccc1)=NC2 | Cytochrome P450 1A2 (CYP1A2, Homo sapiens, UniProt P05177) | enzyme activity, inhibitor, fluorescence | – | – | IC50 | > 100 µM |
| Clc1cccc(N2CCNCC2)c1Cl | CHRM1 | ligand displacement, radioligand | – | cell membranes | Ki | 25.1 µM |
| C[C@]1(O)CC[C@H]2[C@@H]3CCC4=CC(=O)CCC4=C3CC[C@@]21C | PGR | reporter gene, agonist | – | – | EC50 | 0.0008 µM |
| CCOC(=O)c1cncn1[C@H](C)c1ccccc1 | SLCO1B1 | transporter uptake, inhibitor, fluorescence | CHO | 30 min, pH 7.4 | IC50 | > 100 µM |
| CCCCCCCNCCCc1ccc([N+](=O)[O-])cc1 | CHRM1 | ligand displacement, radioligand | – | – | Ki | 1.9 µM |
| CC(C)(C)[C@H](NC(=O)C(F)(F)F)C(=O)N1C[C@H]2[C@@H]([C@H]1C(=O)N[C@H](C#N)C[C@@H]1CCNC1=O)C2(C)C | Cytochrome P450 3A4 (CYP3A4, Homo sapiens, UniProt P08684) | enzyme activity, inhibitor | human, liver microsomes | – | Ki | 22.6 µM |
